# Measured values taken from ChEMBL document CHEMBL2321661, “Synthesis and biological evaluation of 5-nitropyrimidine analogs with azabicyclic substituents as GPR119 agonists” (Bioorg Med Chem Lett, 2013).
# What was measured:
# [1] = target: T1, Glucose-dependent insulinotropic receptor (Homo sapiens) (UniProt Q8TDV5); assay: Agonist activity at human GPR119 transfected in HEK293 cells assessed as cAMP stimulation relative to maximal effect of oleylethanolamine; type: functional, cell-based
# T1 sequence (whole entry): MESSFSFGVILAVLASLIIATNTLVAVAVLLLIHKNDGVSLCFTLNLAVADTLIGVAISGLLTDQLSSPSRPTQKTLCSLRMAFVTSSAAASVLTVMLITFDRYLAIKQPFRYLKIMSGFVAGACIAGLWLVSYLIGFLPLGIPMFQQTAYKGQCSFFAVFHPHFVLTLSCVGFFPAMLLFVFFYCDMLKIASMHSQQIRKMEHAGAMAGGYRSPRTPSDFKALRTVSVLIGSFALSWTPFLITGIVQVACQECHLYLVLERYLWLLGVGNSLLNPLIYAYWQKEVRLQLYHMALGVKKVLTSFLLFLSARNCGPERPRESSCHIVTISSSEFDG
# Method in brief: (§1)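 HEK293 cells seeded at 4 × 10³ cells/well and grown 24 h, then transiently transfected with a human GPR119 expression plasmid by lipofection. After 24 h, compounds were applied in KRBH buffer with 0.1% BSA and IBMX for 60 min at 37 °C. Cells were lysed 10 min at room temperature (phosphate/KF/Triton, pH 7.0), and cAMP was read by HTRF.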
# [2] = target: T2, Glucose-dependent insulinotropic receptor (Homo sapiens, UniProt Q8TDV5); assay: Agonist activity at human GPR119 transfected in HEK293 cells assessed as concentration for 50 % cAMP stimulation of oleylethanolamine; type: functional, cell-based; method in brief: as §1
# T2 sequence (Q8TDV5 whole entry): T1 sequence (whole entry)
Emax [1],EC50 [2],Compound
99%,1.5 nM,CC(C)(C)OC(=O)N1[C@@H]2CC[C@H]1C[C@H](Nc1ncnc(Nc3ccc(S(C)(=O)=O)cc3F)c1[N+](=O)[O-])C2
53%,6.7 nM,CC(C)(C)OC(=O)N1[C@@H]2CC[C@H]1C[C@@H](CNc1ncnc(Nc3ccc(S(C)(=O)=O)cc3F)c1[N+](=O)[O-])C2
,14.5 nM,CC(C)(C)OC(=O)N1[C@@H]2CC[C@H]1C[C@@H](Oc1ncnc(Nc3ccc(S(C)(=O)=O)cc3)c1[N+](=O)[O-])C2 (stereo in doubt; 13) [listing 1 of 2 here]
,4.9 nM,CC(C)(C)OC(=O)N1[C@@H]2CC[C@H]1C[C@@H](Oc1ncnc(Nc3ccc(S(C)(=O)=O)cc3)c1[N+](=O)[O-])C2 (stereo in doubt; 11) [listing 1 of 2 here]
139%,11.5 nM,CC(C)(C)OC(=O)N1[C@@H]2CC[C@H]1C[C@H](Nc1ncnc(Nc3ccc(S(C)(=O)=O)cc3)c1[N+](=O)[O-])C2
99%,,CC(C)(C)OC(=O)N1[C@@H]2CC[C@H]1C[C@@H](Oc1ncnc(Nc3ccc(S(C)(=O)=O)cc3)c1[N+](=O)[O-])C2 (stereo in doubt; 11) [listing 2 of 2 here]
69%,,CC(C)(C)OC(=O)N1[C@@H]2CC[C@H]1C[C@@H](Oc1ncnc(Nc3ccc(S(C)(=O)=O)cc3)c1[N+](=O)[O-])C2 (stereo in doubt; 13) [listing 2 of 2 here]
41%,> 10000 nM,CC(C)(C)OC(=O)N1[C@@H]2CC[C@H]1C[C@@H](CNc1ncnc(Nc3ccc(S(C)(=O)=O)cc3)c1[N+](=O)[O-])C2

# More lines, now with the values behind:
Compound,Emax [1],EC50 [2]
CCCCCCCC/C=C\CCCCCCCC(=O)NCCO,100%,
CC(C)(C)OC(=O)N1[C@@H]2CC[C@H]1C[C@@H](Oc1ncnc(Nc3ccc(S(C)(=O)=O)cc3F)c1[N+](=O)[O-])C2 (stereo in doubt; 12) [listing 1 of 2 here],116%,
CC(C)(C)OC(=O)N1[C@@H]2CC[C@H]1C[C@@H](Oc1ncnc(Nc3ccc(S(C)(=O)=O)cc3F)c1[N+](=O)[O-])C2 (stereo in doubt; 14) [listing 1 of 2 here],65%,
CC(C)(C)OC(=O)N1[C@@H]2CC[C@H]1C[C@@H](Oc1ncnc(Nc3ccc(S(C)(=O)=O)cc3F)c1[N+](=O)[O-])C2 (stereo in doubt; 14) [listing 2 of 2 here],,1.4 nM
CC(C)(C)OC(=O)N1[C@@H]2CC[C@H]1C[C@@H](Oc1ncnc(Nc3ccc(S(C)(=O)=O)cc3F)c1[N+](=O)[O-])C2 (stereo in doubt; 12) [listing 2 of 2 here],,1.5 nM
